Reference: ChEMBL document CHEMBL3351834, “Jalapinoside, a macrocyclic bisdesmoside from the resin glycosides of Ipomea purga, as a modulator of multidrug resistance in human cancer cells” (J Nat Prod, 2015)
≈ marks a conversion by molar mass, not a printed value.

Key:
MCF7 [1] = assay: Cytotoxicity against human MCF7 cells assessed as growth inhibition after 72 hrs by SRB assay; assay type: functional, cell-based; conditions: MCF7, 72 h
In short: (§1)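 SRB assay. Log-phase cells, RPMI 1640 + 10% FBS, treated in triplicate with test samples at 0.2−25 μg/mL, 72 h at 37 °C, 5% CO2, static conditions. IC50 (50% inhibition of control growth) read from a semilog plot of concentration (μg/mL) against % growth inhibition. Resistant subline kept in 0.192 μg/mL vinblastine; a vinblastine-free stock also maintained.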

MCF7 [2] = assay: Cytotoxicity against human MCF7 cells assessed as growth inhibition after 72 hrs by SRB assay in presence of vinblastine; assay type: functional, cell-based; conditions: MCF7, 72 h; in short: as §1
MCF7 [3] = assay: Cytotoxicity against vinblastin-sensitive human MCF7 cells assessed as growth inhibition after 72 hrs by SRB assay; assay type: functional, cell-based; conditions: MCF7, 72 h; in short: as §1
MCF7 [4] = assay: Reversal of multidrug-resistance in human MCF7 cells assessed as reduction in vinblastine IC50 at 25 ug/ml relative to IC50 vinblastine alone; assay type: functional
In short: (§2)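 Modulation by SRB assay. MCF-7 or MCF-7/Vin cells exposed 72 h to vinblastine (0.000 64−10 μg/mL) with or without glycolipid at 25 or 5 μg/mL (water−DMSO 9:1). Vinblastine IC50 taken from a semilog growth-inhibition plot. Reserpine 5 μg/mL as reference modulator. Reversal fold = IC50 of vinblastine alone ÷ IC50 with test compound.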

MCF7 [5] = assay: Reversal of multidrug-resistance in human MCF7 cells in presence of vinblastine assessed as reduction in vinblastine IC50 at 25 ug/ml relative to IC50 vinblastine alone; assay type: functional; in short: as §2
MCF7 [6] = assay: Reversal of multidrug-resistance in vinblastin-sensitive human MCF7 cells assessed as reduction in vinblastine IC50 at 25 ug/ml relative to IC50 vinblastine alone; assay type: functional; in short: as §2

Row | Structure (SMILES) | IC50 (MCF7 [1]) | IC50 (MCF7 [2]) | IC50 (MCF7 [3]) | fold change (FC) (MCF7 [4]) | fold change (FC) (MCF7 [5]) | fold change (FC) (MCF7 [6])
1 | CCCCCCCCCCCC(=O)O[C@H]1[C@@H](O)[C@@H](C)O[C@@H](O[C@@H]2[C@@H](O[C@@H]3O[C@H](CO)[C@@H](O)[C@H](O)[C@H]3O[C@@H]3O[C@H](C)[C@@H](O)[C@H](OC(=O)[C@@H](C)CC)[C@H]3O)[C@@H](OC(=O)[C@@H](C)CC)[C@H](O[C@H]3[C@@H]4O[C@H]5[C@H](O[C@H](CCC)CCCCCCC[C@H](O[C@@H]6O[C@H](C)[C@@H](O)[C@H](O)[C@H]6O)CC(=O)O[C@H]3[C@H](O)[C@@H](COC(C)=O)O4)O[C@H](C)[C@@H](O)[C@@H]5O)O[C@H]2C)[C@@H]1O | < 0.00064 µg/mL | < 0.00064 µg/mL | < 0.00064 µg/mL | >1593 | >1906.3 | 73.4
2 | COC(=O)[C@H]1[C@H]2C[C@@H]3c4[nH]c5cc(OC)ccc5c4CCN3C[C@H]2C[C@@H](OC(=O)c2cc(OC)c(OC)c(OC)c2)[C@@H]1OC [RESERPINE] | 0.037 µg/mL (≈ 0.0608 µM) | 0.31 µg/mL | 0.003 µg/mL (≈ 0.00493 µM) | – | – | –
3 | CC[C@]1(O)C[C@@H]2CN(CCc3c([nH]c4ccccc34)[C@@](C(=O)OC)(c3cc4c(cc3OC)N(C)[C@H]3[C@@](O)(C(=O)OC)[C@H](OC(C)=O)[C@]5(CC)C=CCN6CC[C@]43[C@@H]65)C2)C1 [VINBLASTINE] | 1.02 µg/mL (≈ 1.26 µM) | 1.22 µg/mL | – | – | – | –
